{
  "source": "ChEMBL document CHEMBL1121364",
  "about": "“Nucleoside conjugates as potential antitumor agents. 3. Synthesis and antitumor activity of 1-(beta-D-arabinofuranosyl)cytosine conjugates of corticosteroids” (1980)",
  "key": {"[1]": {"tested_on": "L1210", "test": "Antitumor activity in the mice with intraperitoneal implanted L1210 lymphoid leukemia at the dose 75 mg/kg/day x 5 was determined as Survival time in days; Range is 15-37 days", "format": "functional, Mus musculus", "how_it_was_run": "(§1)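 C3D2F1/J female mice (C3H/HeJ female × DBA/2J male), groups of six to eight, average weight 25 g. Inoculated ip with 1 × 10^6 L1210 ascites cells taken from DBA/2Ha donor mice bearing 3-5 day old tumors. Compounds were dissolved in 0.154 N NaOH, neutralized with 0.154 N HCl (final 0.9% NaCl), and given ip daily for 5 days from 24 h post-implant. Median survival T/C; ILS = (T/C − 1) × 100; 30-day survivors counted.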"}, "[2]": {"tested_on": "L1210", "test": "Antitumor activity in the mice with intraperitoneal implanted L1210 lymphoid leukemia at the dose 50 mg/kg/day x 5 was determined as Survival time in days; Range is 14-24 days", "format": "functional, Mus musculus", "how_it_was_run": "(§2)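 Female C3D2F1/J mice (C3H/HeJ × DBA/2J), groups of six to eight, average weight 25 g. Each mouse got 1 × 10^6 L1210 ascites cells ip, taken from DBA/2Ha donor mice bearing 3-5 day tumors. Compound was dissolved in 0.154 N NaOH and neutralized with 0.154 N HCl (final 0.9% NaCl). Dosed ip daily ×5, starting 24 h after implant. Recorded body weight change on day 8, survival range, median survival and 30-day survivors. ILS = (T/C − 1) × 100.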"}, "[3]": {"tested_on": "L1210", "test": "Antitumor activity in the mice with intraperitoneal implanted L1210 lymphoid leukemia at the dose of 25 mg/kg/day x 5 was determined as mean survival of treated group compared to untreated; 17.5/9.5", "format": "functional, Mus musculus", "how_it_was_run": "as §1"}, "[4]": {"tested_on": "L1210", "test": "Antitumor activity in mice with intraperitoneal implanted L1210 lymphoid leukemia at the dose 50 mg/kg/day x 5 was determined as weight change (g/mouse) on 8th day", "format": "functional", "how_it_was_run": "(§3)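 C3D2F1/J female mice (C3H/HeJ × DBA/2J), groups of six to eight, average 25 g, inoculated ip with 1 × 10^6 L1210 ascites cells taken from DBA/2Ha donor mice carrying 3-5 day tumors. Compound dissolved in 0.154 N NaOH, then neutralized with 0.154 N HCl to give 0.9% NaCl. Given ip daily for 5 consecutive days starting 24 h after implantation. Body weight change per mouse recorded on day 8.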"}, "[5]": {"tested_on": "L1210", "test": "Antitumor activity in mice with intraperitoneal implanted L1210 lymphoid leukemia at the dose 25 mg/kg/day x 5 was determined as weight change (g/mouse) on 8th day", "format": "functional", "how_it_was_run": "as §3"}, "[6]": {"tested_on": "L1210", "test": "Antitumor activity in the mice with intraperitoneal implanted L1210 lymphoid leukemia at the dose 50 mg/kg/day x 5 was determined and number of animals survived on 30 th day were reported; 0/8", "format": "functional, Mus musculus", "how_it_was_run": "as §2"}, "[7]": {"tested_on": "L1210", "test": "Antitumor activity in the mice with intraperitoneal implanted L1210 lymphoid leukemia at the dose 25 mg/kg/day x 5 was determined as percentage increase in the life span as compared with control tumor bearers", "format": "functional", "details": "Mus musculus, L1210, ip", "how_it_was_run": "as §2"}, "[8]": {"tested_on": "L1210", "test": "Antitumor activity in mice with intraperitoneal implanted L1210 lymphoid leukemia at the dose 75 mg/kg/day x 5 was determined as weight change (g/mouse) on 8th day", "format": "functional", "how_it_was_run": "as §3"}, "[9]": {"tested_on": "L1210", "test": "Antitumor activity in the mice with intraperitoneal implanted L1210 lymphoid leukemia at the dose 25 mg/kg/day x 5 was determined as Survival time in days; Range is 13- >45 days", "format": "functional, Mus musculus", "how_it_was_run": "as §2"}, "[10]": {"tested_on": "L1210", "test": "Antitumor activity in the mice with intraperitoneal implanted L1210 lymphoid leukemia at the dose 50 mg/kg/day x 5 was determined as percentage increase in the life span as compared with control tumor bearers", "format": "functional", "details": "Mus musculus, L1210, ip", "how_it_was_run": "as §1"}, "[11]": {"tested_on": "L1210", "test": "Antitumor activity in the mice with intraperitoneal implanted L1210 lymphoid leukemia at the dose 25 mg/kg/day x 5 was determined and number of animals survived on 30 th day were reported; 1/8", "format": "functional, Mus musculus", "how_it_was_run": "as §2"}, "[12]": {"tested_on": "L1210", "test": "Antitumor activity in the mice with intraperitoneal implanted L1210 lymphoid leukemia at the dose 75 mg/kg/day x 5 was determined as percentage increase in the life span as compared with control tumor bearers", "format": "functional", "details": "Mus musculus, L1210, ip", "how_it_was_run": "as §1"}, "[13]": {"tested_on": "L1210", "test": "In Vitro evaluation for the antiproliferative activity by observing the growth inhibition of L1210 lymphoid leukemia cells in culture at 72 hour", "format": "functional, Mus musculus", "how_it_was_run": "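Growth of L1210 lymphoid leukemia cells in culture measured by Trypan blue exclusion of viable cells after 72 h of drug exposure. ED50 is the concentration giving 50% growth inhibition. In some runs the compound was first preincubated in medium at 37 °C for 24 or 48 h before the assay.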"}, "[14]": {"tested_on": "L1210", "test": "Antitumor activity in the mice with intraperitoneal implanted L1210 lymphoid leukemia at the dose 75 mg/kg/day x 5 was determined and number of animals survived on 30 th day were reported; 1/8", "format": "functional, Mus musculus", "how_it_was_run": "as §1"}, "[15]": {"tested_on": "L1210", "test": "Antitumor activity in the mice with intraperitoneal implanted L1210 lymphoid leukemia at the dose of 75 mg/kg/day x 5 was determined as mean survival of treated group compared to untreated; 18/9.5", "format": "functional, Mus musculus"}, "[16]": {"tested_on": "L1210", "test": "Antitumor activity in the mice with intraperitoneal implanted L1210 lymphoid leukemia at the dose of 50 mg/kg/day x 5 was determined as mean survival of treated group compared to untreated; 20.5/8", "format": "functional, Mus musculus"}},
  "data": [
    {"smiles": "C[C@H]1C[C@@H]2[C@H]([C@@H](O)C[C@@]3(C)[C@H]2CC[C@]3(O)C(=O)COP(=O)(O)OC[C@H]2O[C@@H](n3ccc(N)nc3=O)[C@@H](O)[C@@H]2O)[C@@]2(C)C=CC(=O)C=C12", "values": [
      {"measurement": "Survival time", "setting": "[1]", "value": 15, "unit": "days"},
      {"measurement": "Survival time", "setting": "[2]", "value": 14, "unit": "days"},
      {"measurement": "T/C", "setting": "[3]", "value": 17.5},
      {"measurement": "Weight change", "setting": "[4]", "value": -1.08, "unit": "g mouse-1"},
      {"measurement": "Weight change", "setting": "[5]", "value": 2, "unit": "g mouse-1"},
      {"measurement": "Survivors", "setting": "[6]", "value": 0},
      {"measurement": "ILS at 25 mg/kg/day", "setting": "[7]", "value": 84, "unit": "%"},
      {"measurement": "Weight change", "setting": "[8]", "value": -1.07, "unit": "g mouse-1"},
      {"measurement": "Survival time", "setting": "[9]", "value": 13, "unit": "days"},
      {"measurement": "ILS at 50 mg/kg/day", "setting": "[10]", "value": 156, "unit": "%"},
      {"measurement": "Survivors", "setting": "[11]", "value": 1},
      {"measurement": "ILS at 75 mg/kg/day", "setting": "[12]", "value": 90, "unit": "%"},
      {"measurement": "ED 50", "setting": "[13]", "value": 450, "unit": "nM"},
      {"measurement": "Survivors", "setting": "[14]", "value": 1},
      {"measurement": "T/C", "setting": "[15]", "value": 18},
      {"measurement": "T/C", "setting": "[16]", "value": 20.5}
    ]}
  ]
}
